Experimental data reported in the array DNA melting data of Ke et al. (doi:10.1101/2024.01.08.574731).

Key:
[1] = folding enthalpy; higher = less favourable; fluorescence melt of hairpins on a sequencing array, two-state fit; conditions: sodium 0.088 M
Summary of the method: (§1)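 Library hairpins on a sequenced MiSeq flow cell carried annealed Cy3 and quencher oligos, and their Cy3 fluorescence was imaged in 50 mM Na-HEPES pH 8.0 with 25 mM NaCl, in 2.5 °C steps up to 60 °C. Signals were normalised to Cy3 before quenching and to control constructs. Melting temperature and folding enthalpy were obtained from bootstrapped two-state fits, combined by inverse-variance weighting across four replicates, and the fitted temperatures were then raised by 9.35 °C to match UV melts.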

[2] = melting temperature; fluorescence melt of hairpins on a sequencing array, two-state fit, raised by 9.35 °C to match UV melts; conditions: sodium 0.088 M
Summary of the method: as §1

Sequence	folding enthalpy [1] [kcal/mol]	Tm [2] [°C]
GTATTTCGAAAGAACTAC (((.(((....))).)))	-19.2	31.7
GTATTTCGAAAGAATTAC (((.(((....))).)))	-28.3	33.3
GTCAAAGGAAACCTTGAC (((((.(....).)))))	-26.9	38.2
GTCAAAGGAAACTTTGAC (((((((....)))))))	-44.9	55.8
GTCAACCCGAAAGGGGAC (((..(((....))))))	-15	41.8
GTCAACGGAAACGTTGGC (.(((((....))))).)	-32.5	54.9
GTCAAGCGAAAGCTCGAC (((.(((....))).)))	-30.3	49.7
GTCAAGGAAACTTGAC ((((((....))))))	-29.6	53.5
GTCAAGGCGAAAGCCGAC (((..(((....))))))	-10.2	48.1
GTCAAGGGAAACCTTGAC (((((((....)))))))	-47.2	58
GTCAAGGGAAACCTTGGC (.(((((....))))).)	-33.1	49.4
GTCAATGCGAAAGCAGAC (((..(((....))))))	-16.3	39.1
GTCAATGGAAACACTGAC ((((.((....)).))))	-22.1	34.5
GTCAATGGAAACATCGAC (((.(((....))).)))	-33.1	33.3
GTCACACGAAAGTGGAC (((.(((....))))))	-18.7	48.6
GTCACAGGAAACTACGAC (((..((....))..)))	-21.8	28.4
GTCACCCGAAAGGGAGAC (((.(((....))).)))	-33.6	57.2
GTCACCGAAAGGTACGAC ((((((....)))..)))	-18	41.2
GTCACCGAAAGGTATGAC ((((((....)))..)))	-20.2	40.1
GTCACCGAAAGGTCCGAC ((((((....)))..)))	-11.2	31.1
GTCACCGAAAGGTCTGAC ((((((....)))..)))	-15.2	33.7
GTCACCGAAAGGTGGAC ((((((....))).)))	-14.1	54.2
GTCACCGAAAGGTGGGAC ((((((....)))..)))	-9.56	39

Sequence	folding enthalpy [1] [kcal/mol]	Tm [2] [°C]
GTCACCGAAAGGTGTGAC ((((((....)))..)))	-11.6	42.4
GTCACCGAAAGGTTTGAC ((((((....)))..)))	-15.6	37.4
GTCACCGGAAACAGTGAC (((((.(....).)))))	-32.4	44.9
GTCACGCGAAAGCGAGAC (((.(((....))).)))	-17.5	60.1
GTCACGGGAAACCATGAC ((((.((....)).))))	-29.9	41.7
GTCACGGGAAACCGTGAC (((((((....)))))))	-35.5	68.9
GTCACGGGAAACCGTGGC (.(((((....))))).)	-19	62.7
GTCACGGGAAACTGTGAC (((((.(....).)))))	-40.1	54.6
GTCACTACGAAAGTAGAC (((..(((....))))))	-10.2	28.3
GTCACTGGAAACAGTGAC (((((((....)))))))	-46.7	63
GTCAGACGAAAGTCGAC (((.(((....))))))	-31.5	51.9
GTCAGACGAAAGTCGGAC (((.(((....))).)))	-35.5	63.1
GTCAGAGGAAACTCTGGC (.(((((....))))).)	-30.4	50.3
GTCAGAGGAAACTTTGAC ((((.((....)).))))	-32.4	37.8
GTCAGCCGAAAGGCAGAC (((.(((....))).)))	-24.4	61.9
GTCAGCGAAAGCTAAGAC ((((((....)))..)))	-16.7	41.5
GTCAGCGAAAGCTATGAC ((((((....)))..)))	-20.6	44.2
GTCAGCGAAAGCTCAGAC ((((((....)))..)))	-15.8	34.5
GTCAGCGGAAACACTGAC (((((.(....).)))))	-40.7	47.2
GTCAGCGGAAACGCTAAC ((.((((....)))).))	-15.2	37.4
GTCAGCGGAAACGTTGAC ((((.((....)).))))	-43.5	52.9
GTCAGCTCGAAAGAGGAC (((..(((....))))))	-17.7	33.4
GTCAGGGCGAAAGCCGAC (((..(((....))))))	-14.7	48.7

Sequence	folding enthalpy [1] [kcal/mol]	Tm [2] [°C]
GTCAGGGGAAACTCTGAC (((((.(....).)))))	-33.4	48.9
GTCAGTCGAAAGACCGAC (((.(((....))).)))	-22.1	47.4
GTCAGTGCGAAAGCAGAC (((..(((....))))))	-14.4	39.6
GTCAGTGGAAACGTTGAC ((((..(....)..))))	-21.1	34.9
GTCATAGGAAACTACGAC (((.(((....))).)))	-16.5	30.8
GTCATAGGAAACTATGAC (((((((....)))))))	-39.3	55.9
GTCATAGGAAACTGTGAC ((((.((....)).))))	-32.1	46.4
GTCATCGAAAGATCAGAC ((((((....)))..)))	-16.7	26.5
GTCATCGAAAGATGAGAC ((((((....)))..)))	-13.7	40.7
GTCATCGAAAGATGTGAC ((((((....)))..)))	-13.4	35.7
GTCATCGAAAGATTTGAC ((((((....)))..)))	-13.2	29.4
GTCATCTCGAAAGAGGAC (((..(((....))))))	-20.9	39.4
GTCATGCGAAAGCACGAC (((.(((....))).)))	-27.5	52.3
GTCATGGCGAAAGCCGAC (((..(((....))))))	-13.4	42.6
GTCATTGGAAACAATGGC (.(((((....))))).)	-28.6	47.6
GTCCAACGAAAGTTGAC (((.(((....))))))	-14.7	45
GTCCAACGAAAGTTTGAC (((.(((....))).)))	-27.7	42
GTCCAAGGAAACCTGGAC (((((.(....).)))))	-27.7	46.8
GTCCACCGAAAGGTCGAC (((.(((....))).)))	-27.2	44
GTCCACGGAAACACGGAC ((((..(....)..))))	-18.4	37.2
GTCCAGGGAAACCTGGGC (.(((((....))))).)	-33.1	56.5
GTCCCAACGAAAGTTGAC (((..(((....))))))	-9.31	25
GTCCCAGGAAACCAGGAC ((((..(....)..))))	-21.2	35.6

Sequence	folding enthalpy [1] [kcal/mol]	Tm [2] [°C]
GTCCCCCGAAAGGGAGAC (((.(((....))).)))	-30.1	56.6
GTCCCCCGAAAGGGCGAC (((.(((....))).)))	-21.6	49.1
GTCCCCCGAAAGGGGAC (((.(((....))))))	-19.9	67.2
GTCCCCGAAAGGGAGAC ((((((....))).)))	-30	53.7
GTCCCCGAAAGGGATGAC ((((((....)))..)))	-14.6	44.8
GTCCCCGAAAGGGGGGAC ((((((....)))..)))	-11.7	60.5
GTCCCCGGAAACAGGGAC (((((.(....).)))))	-39.9	48.6
GTCCCCGGAAACGGGAAC ((.((((....)))).))	-15.1	46.4
GTCCCCGGAAACGGGGGC (.(((((....))))).)	-19.5	68
GTCCCGCGAAAGCGAGAC (((.(((....))).)))	-32.5	55.7
GTCCCGCGAAAGCGTGAC (((.(((....))).)))	-23.9	52.9
GTCCCGGGAAACCGGGGC (.(((((....))))).)	-19	64.3
GTCCCTGAAAAGGGAC ((((((....))))))	-34.6	67.7
GTCCCTGGAAACAGGAAC ((.((((....)))).))	-21.6	36.1
GTCCCTGGAAACAGGGGC (.(((((....))))).)	-27.5	57.4
GTCCGAGGAAACCCGGAC (((((.(....).)))))	-40.5	53.2
GTCCGCCGAAAGGCTGAC (((.(((....))).)))	-21.9	57.3
GTCCGCGAAAGCGCCGAC ((((((....)))..)))	-11.1	36.9
GTCCGCGAAAGCGTTGAC ((((((....)))..)))	-14.4	36.8
GTCCGCGGAAACACGGAC (((((.(....).)))))	-42	54.2
GTCCGCGGAAACGCAGAC (((.(((....))).)))	-21.5	49.9
GTCCGGCCGAAAGGCGAC (((..(((....))))))	-12.8	41.7
